From publication PMC6954317 (Bioorganic chemistry, 2019)
Where two headings read alike, the source gives them in different places.

Assays:
SphK2 [1] = target: T1, SphK2 (Homo sapiens, UniProt Q9NRA0); assay: SphK2 inhibition, fluorometric assay with NBD-sphingosine as substrate; format: biochemical; conditions: read-out: IC50 for SphK2; 100 nM recombinant SphK2, NBD-sphingosine, 37 °C
T1 sequence (Q9NRA0 1-654): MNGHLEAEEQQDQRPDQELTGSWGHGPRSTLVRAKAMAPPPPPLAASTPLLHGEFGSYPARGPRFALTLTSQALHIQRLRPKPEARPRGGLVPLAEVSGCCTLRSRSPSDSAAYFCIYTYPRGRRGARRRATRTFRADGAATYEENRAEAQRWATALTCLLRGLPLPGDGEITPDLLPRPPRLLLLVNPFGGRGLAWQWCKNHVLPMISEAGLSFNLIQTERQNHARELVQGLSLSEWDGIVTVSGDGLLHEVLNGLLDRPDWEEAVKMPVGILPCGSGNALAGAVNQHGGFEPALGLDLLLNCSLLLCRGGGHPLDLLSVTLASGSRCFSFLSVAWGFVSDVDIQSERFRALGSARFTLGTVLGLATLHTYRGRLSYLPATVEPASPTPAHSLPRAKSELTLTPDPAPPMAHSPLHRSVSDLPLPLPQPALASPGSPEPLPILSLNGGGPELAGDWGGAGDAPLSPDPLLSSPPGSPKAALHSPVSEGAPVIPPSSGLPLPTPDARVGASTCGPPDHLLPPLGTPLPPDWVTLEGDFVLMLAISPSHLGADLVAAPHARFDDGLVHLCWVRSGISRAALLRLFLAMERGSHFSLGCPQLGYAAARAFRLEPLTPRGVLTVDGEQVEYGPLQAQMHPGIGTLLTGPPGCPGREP
Summary of the method: (§1)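 Recombinant SphK1 or SphK2 at 100 nM in 30 mM Tris-HCl pH 7.4 with 150 mM NaCl, 10% glycerol, 0.05% Triton X-100 and 1% DMSO. Test compounds were dissolved in DMSO and screened at 650 μM; actives were then tested at several concentrations to derive IC50. NBD-sphingosine-1-phosphate formation was read by fluorescence (ex 550 nm, em 584 nm) at 37 °C.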

SphK1 = SphK1 (Homo sapiens, UniProt Q9NYA1); assay: SphK1 inhibition, fluorometric assay with NBD-sphingosine as substrate; format: biochemical
Summary of the method: as §1

SphK2 [2] = target: T1, SphK2; conditions: read-out: inhibitory effect reported for K145 on SphK2; cited from earlier work

Chain of SphK1 (Q9NYA1 whole entry): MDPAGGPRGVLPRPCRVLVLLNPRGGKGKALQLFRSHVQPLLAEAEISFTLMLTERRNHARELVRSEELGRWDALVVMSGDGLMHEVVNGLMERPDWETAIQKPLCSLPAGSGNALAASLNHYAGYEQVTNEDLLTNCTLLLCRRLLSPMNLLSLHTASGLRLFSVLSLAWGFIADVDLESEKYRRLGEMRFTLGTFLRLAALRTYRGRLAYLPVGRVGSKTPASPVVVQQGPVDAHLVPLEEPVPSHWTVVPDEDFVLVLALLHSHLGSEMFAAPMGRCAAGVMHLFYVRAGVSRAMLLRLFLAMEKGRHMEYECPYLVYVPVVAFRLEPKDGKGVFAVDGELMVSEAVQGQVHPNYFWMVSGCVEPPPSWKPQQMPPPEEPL

Row | Molecule | IC50 (SphK1) [µM] | further results
1 | 3-((4-(4-chlorophenyl)pyrimidin-2-yl)-1-yl)oxymethyl) quinolin-2(1H)-ones [compound 9] | – | IC50 (SphK2 [1]): 18.2 µM
2 | Oc1ccc(Nc2nccc(-c3ccc(Cl)cc3)n2)cc1 [4a, 4-((4-(4-chlorophenyl)pyrimidin-2-yl)amino)phenol] | 43.9 | –
3 | COc1ccc2[nH]c(=O)c(/C=C/C(=O)c3ccc(Nc4nccc(-c5ccc6ccccc6c5)n4)cc3)cc2c1 [11b, (E)-6-methoxy-3-(3-(4-((4-(naphthalen-2-yl)pyrimidin-2-yl)amino)phenyl)-3-oxoprop-1-en-1-yl)quinolin-2(1H)-one] | – | selectivity SphK1 versus SphK2 (SphK1; in words): selective inhibitory effect on SphK1
4 | COc1cc2cc(CNc3ccc(Nc4nccc(-c5ccc(Cl)cc5)n4)cc3)c(=O)[nH]c2cc1OC [16a, 3-(((4-((4-(4-chlorophenyl)pyrimidin-2-yl)amino)phenyl)amino)methyl)-6,7-dimethoxyquinolin-2(1H)-one] | 59.1 | –
5 | O=c1[nH]c2cc(O)c(O)cc2cc1CNc1ccc(Nc2nccc(-c3ccc4ccccc4c3)n2)cc1 [19b, 6,7-dihydroxy-3-(((4-((4-(naphthalene-2-yl)pyrimidin-2-yl)amino)phenyl)amino)methyl)quinolin-2(1H)-one] | 15.7 | –
6 | CCCCOc1ccc(CCC=C2SC(=O)N(CCN)C2=O)cc1 [K145, 3-(2-amino-ethyl)-5-[3-(4-butoxyl-phenyl)-propylidene]-thiazolidine-2,4-dione] | – | IC50 (SphK2 [2]): 4.3 µM

Now from value to molecule, other results behind:

Row | IC50 (SphK1) [µM] | Molecule | further results
7 | 28.2 | COc1ccc2[nH]c(=O)c(/C=C/C(=O)c3ccc(Nc4nccc(-c5ccc(Cl)cc5)n4)cc3)cc2c1 [11a, (E)-3-(3-(4-((4-(4-chlorophenyl)pyrimidin-2-yl)amino)phenyl)-3-oxoprop-1-en-1-yl)-6-methoxyquinolin-2(1H)-one] | –
8 | 18.7 | COc1cc2cc(CNc3ccc(Nc4nccc(-c5ccc6ccccc6c5)n4)cc3)c(=O)[nH]c2cc1OC [16b, 6,7-dimethoxy-3-(((4-((4-(naphthalen-2-yl)pyrimidin-2-yl)amino)phenyl)amino)methyl)quinolin −2(1H)-one] | –
